Test system: MS2 coat protein
Assay: apparent Kd, MS2 coat protein; higher = weaker binding; RNA-MaP array; FMN 200 µM where present
Method in brief: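 Designs were transcribed by stalled E. coli RNA polymerase on Illumina sequencing-chip clusters. They were titrated with SNAP-549-labelled MS2 coat protein from 0.7 or 1.5 nM, doubling to 3 µM, in 100 mM Tris-HCl pH 7.5, 80 mM KCl, 4 mM MgCl2, BSA, DTT, yeast tRNA and Tween-20, without and then with constant ligand. The apparent Kd is the median of filtered per-cluster fits after normalisation of green signal to red-channel RNA signal and control-cluster median Fmax.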

[1] = designed as: ON switch for flavin mononucleotide, no ligand
[2] = ligand present: flavin mononucleotide, designed as: ON switch for flavin mononucleotide
[3] = designed as: OFF switch for flavin mononucleotide, no ligand
[4] = ligand present: flavin mononucleotide, designed as: OFF switch for flavin mononucleotide

Row | Sequence | apparent Kd [1] | apparent Kd [2] | apparent Kd [3] | apparent Kd [4]
1 | GUUUGUUAUUAGAAGGUGCCAGCGAGAGCUGCACAUGAGGAUCACCCAUGUUGUCGGUGACGACGCAAGGAUAUGGUGGUGGAU | 715 nM | 169 nM |  | 
2 | GUGAACAUGAGGAUCACCCAUGUAGCUCACUGCCAGUGGCUACAGGAUAUAGCACCUCGAGGGUGCUAGAAGGGUGGCCUAGAA | 62.9 nM | 16.8 nM |  | 
3 | UGCCGCAACAACACGGCAUCACAUGAGGAUCACCCAUGUUCACAGGAUAUGCGAUAGCCAACGAAGCAGAAGGGUGAUUACUUA | 31.9 nM | 215 nM |  | 
4 | GGUACCAUCACAGGAUAUGCUUUCCUUUGGAAAGCAGAAGGGUGUAACAUGAGGAUCACCCAUGUGGUGCCAGGGCGUGAGCCC | 184 nM | 13 nM |  | 
5 | UACCUCACUUCUUUGACUCACAUGAGGAUCACCCAUGUAAUAUAGGAUAUGCAUUUUAUUUCUUUGCAGAAGGAUAUUAGUUUU |  |  | 42.8 nM | 79.2 nM
6 | GGACGGUUAGUGAGGAUAUGCUCUACCUCGGUAGAGCAGAAGGCACAUGAGGAUCACCCAUGUGAAAACUGUUC |  |  | 16.6 nM | 21.2 nM
7 | GACCCUAAUGAGAAGGUGUGUAUAAAUUAUAUACAAGGAUAUCGGUCGAGCGUGUUGACAUGAGGAUCACCCAUGUUGAGGGUU | 26.8 nM | 10.4 nM |  | 
8 | AUCACGUAAGGAUAUUCCUACGCAGACAUGAGGAUCACCCAUGUGUUAGUGAAGAAUCGAGGAGAAGGUACAAUGG |  |  | 29.5 nM | 26.8 nM
9 | GUCAGCUCGUGAGGAUAUACAUGAUAGAUCGAUUAAUUAAUUAAUUUAACAUGAGGAUCACCCAUGUAGAAGGCACGAGCUGAC |  |  | 51.7 nM | 46.7 nM
10 | AUGACAGGCAGAGCGCAACGGCGUACAUGAGGAUCACCCAUGUAGGAUAUGCUACACAAAGUGUAGCAGAAGGACAUGCGACGC |  |  | 23.4 nM | 42.2 nM
11 | GAAAACAGAGGAUAUACAUAAGCUAGACGAAAGUCUAGCAAACAUGAGGAUCACCCAUGUAGAAGGCUGAAGAA |  |  | 37.6 nM | 36.3 nM
12 | UUUUCCAGGCAGAAGGGUCCUCACAUGAGGAUCACCCAUGUAAACGUGGAUAGGAUAUGCCACUGGGCUCGAUAAGAGUGGUUC | 640 nM | 128 nM |  | 
13 | UGUCGGAGCAGAGGAUAUUACAUGAGGAUCACCCAUGUAUGAACCAAUAGCUGGAAACAGCAAUGGAAGAAGGCUGCUCCGACA |  |  | 4.99 nM | 5.37 nM
14 | ACGAGUAAAGCAGGAUAUCUAUUGUCUCUGUAACAUGAGGAUCACCCAUGUAGAGAAGGGCUUAGUCAUACACUUCGAAGUUGC |  |  | 9.78 nM | 9.77 nM
15 | GUGCACACUCGAGGAUAUCGGAGUUUUCUUCUUUGAGAAGGCGAUUCGUGCCGUGUUAUUUUGGACAUGAGGAUCACCCAUGUG | 66 nM | 36.8 nM |  | 
16 | GUGCUUUGGGAGAAGGCCGAUAGCAAAGCUAUCGGAGGAUAUUCAUACCGGAAACGGACAUGAGGAUCACCCAUGUGGCACAAA | 1430 nM | 44.5 nM |  | 
17 | AAGAAGUCAGGAUAUGCUGCUCGUCACUUGCGUGAUGAGUAGCAGAAGGGACAUGAGGAUCACCCAUGUGGAGA |  |  | 114 nM | 241 nM
18 | UUAUGUUUUGUAGGAUAUCAUAAGUUAUGUAUUAUAAUUGAAAUUUUGUUAUGAGAAGGACAUUUACAUGAGGAUCACCCAUGU |  |  | 13.6 nM | 9.96 nM
19 | GCAGACGUAGUGAGGAUAUGCUCUACCUCGGUAGAGCAGAAGGCACAUGAGGAUCACCCAUGUGGCUCCUCAUC |  |  | 15.6 nM | 21.9 nM
20 | GUGUAGUCAGGAUAUACAUAGGAAGAGAAGAGAAGAUAAGCACAUGAGGAUCACCCAUGUAGAAGGGACAGUGU |  |  | 65.1 nM | 70.7 nM
21 | GGAGACCUCACAGGAUAUGCUGGACUUUGUCCAGCAGAAGGGUGAAAACAUGAGGAUCACCCAUGUAUGGUCUCCAAAUUUAAA | 200 nM | 13.2 nM |  | 

Row | Sequence | apparent Kd [1] | apparent Kd [2] | apparent Kd [3] | apparent Kd [4]
22 | AAGGACUGUAAAUUAACUCAAAUACAUGAGGAUCACCCAUGUAAGGAUAUCGUCAGGAAUACUGACGAGAAGGUACAUCAGUCC |  |  | 15.6 nM | 20.8 nM
23 | AUGAGGUCAGGAUAUGCAUGGCGGGACUUGCGUCGUGGCGUGGAGAAGGGACAUGAGGAUCACCCAUGUGGAGU |  |  | 91.4 nM | 50.5 nM
24 | GCUAUCGAACAGAAGGGACCGCGGCCGUGGCGGUCAGGAUAUGUAUGCAGUAGUGCCUACAUGAGGAUCACCCAUGUCCGCCGC | 629 nM | 218 nM |  | 
25 | UUGUUGUGUGUAGGAUAUGCAUAUUAUUAUUAUGCAGAAGGACAUGAGGAUCACCCAUGUGUAUUAUUAUUAUAUAUUAUAUAU |  |  | 24.6 nM | 38 nM
26 | ACUUCACAUGAGGAUCACCCAUGUCAGGCCGGACUAGGAUAUUAUCAUGCAGCGUGACCGUGAGAAGGAGUUGGAU | 110 nM | 114 nM |  | 
27 | UCAUACAUUCGAGGAUAUCGGUGAUUAAUUUUACGAGAAGGCGAUAUAAGAUUUAAUUUUUAAGACAUGAGGAUCACCCAUGUA | 30.7 nM | 29.6 nM |  | 
28 | AAAACUGGAGGAUAUACAUGAGGAUCACCCAUGUGUGGGUAGGCUGUGUCGGCGUCAGGUAGAAGGCCACAAAA |  |  | 92.3 nM | 136 nM
29 | AACAGCUCGUCAGGAUAUAUUAUCUUUUAAUGUAUUUAUGUACAUGAGGAUCACCCAUGUUGUUUGUAGAAGGGACGAGCUGAA |  |  | 11.1 nM | 13.1 nM
30 | UUAAAUCGAAACAUGAGGAUCACCCAUGUGUUGUGAUUAAUAUAGGAUAUGUGUAUACUUUUAUGACAGAAGGAUGAUAAUACU | 12.3 nM | 10.7 nM |  | 
31 | GCACAACAUGAGGAUCACCCAUGUCUCACAAACCAAGGAUAUGGGCCCGGCCAGGCCGGAUCAGAAGGUGGAAAAU | 312 nM | 143 nM |  | 
32 | AUUGCUAGCGCAGGAUAUGAUGCGAAAAUUGCGUCAGAAGGGUGUAAUCUCUCAUUGCGGGAGGACAUGAGGAUCACCCAUGUC | 142 nM | 87 nM |  | 
33 | GCAUGCAUAGCGAUAUGAUCGAGAGAUCAUGUCGCUAAAUUUAGAAGGACAUGAGGAUCACCCAUGUAGGAUAUGGGAGCAUGG | 76 nM | 12.7 nM |  | 
34 | CGCUAUGAUGGGUUUAAUGGAGCAUAGGAUAUGCUUGUACAUGAGGAUCACCCAUGUUAUAUUUUGCAGAAGGGUGCAUUUGCG | 284 nM | 95.3 nM |  | 
35 | UACAUGAGGAUCACCCAUGUUUUGUCGUGUAUGGUAUUUAUCUAGGAUAUCAUUCUAUUUAGUUAUGAGAAGGAGAAUAUUAAU |  |  | 28.1 nM | 27.4 nM
36 | CUGUUGGGCUCAGGAUAUCGGGUUUAACAUGAGGAUCACCCAUGUCGUCUGCGAAAGCAGAAUCACGAGAAGGGAGACCAGCGA | 13.3 nM | 7.53 nM |  | 
37 | AUUUUAAAGGGAGGAUAUACAUGAGGAUCACCCAUGUAAACGUGAGGAUCACCCAUGUUAACAAUGUAGAAGGCCUAUAUCUAU |  |  | 41.1 nM | 31 nM
38 | CCAGCGUGUGUGAGGAUAUGCUGGUCCUUGGAUCAGCAGAAGGCACAUGAGGAUCACCCAUGUGAGUACGUUGG |  |  | 16.9 nM | 59.4 nM
39 | AUCAGCUCGUCAGGAUAUACGUCACUGCGUCAGCAGUGUGGUAACAUCACAUGAGGAUCACCCAUGUAGAAGGGACGAGCUGAU |  |  | 5.84 nM | 11.3 nM
40 | UAUAUGUAUGUAGGAUAUGGUAUAUAAAAUAUACCAGAAGGACAUGAGGAUCACCCAUGUAUGAAAUUCCAUAAUAACCGUGUA |  |  | 11.3 nM | 11 nM
41 | CUCGUGUAAGGAUAUGCGAGCCGCGGAAAUACACCGCGGAGGUAGAAGGUACAUGAGGAUCACCCAUGUAAAAC |  |  | 25.5 nM | 103 nM

Source: the EternaBench riboswitch data
